# Tests used:
# hPLA2G4E = target: T1, hPLA2G4E (Homo sapiens, UniProt Q3MJ16); experiment: gel-based ABPP with FP-TAMRA, hPLA2G4E-overexpressing membrane lysate; assay type: biochemical; conditions: 10 μM
# T1 sequence (Q3MJ16 1-868): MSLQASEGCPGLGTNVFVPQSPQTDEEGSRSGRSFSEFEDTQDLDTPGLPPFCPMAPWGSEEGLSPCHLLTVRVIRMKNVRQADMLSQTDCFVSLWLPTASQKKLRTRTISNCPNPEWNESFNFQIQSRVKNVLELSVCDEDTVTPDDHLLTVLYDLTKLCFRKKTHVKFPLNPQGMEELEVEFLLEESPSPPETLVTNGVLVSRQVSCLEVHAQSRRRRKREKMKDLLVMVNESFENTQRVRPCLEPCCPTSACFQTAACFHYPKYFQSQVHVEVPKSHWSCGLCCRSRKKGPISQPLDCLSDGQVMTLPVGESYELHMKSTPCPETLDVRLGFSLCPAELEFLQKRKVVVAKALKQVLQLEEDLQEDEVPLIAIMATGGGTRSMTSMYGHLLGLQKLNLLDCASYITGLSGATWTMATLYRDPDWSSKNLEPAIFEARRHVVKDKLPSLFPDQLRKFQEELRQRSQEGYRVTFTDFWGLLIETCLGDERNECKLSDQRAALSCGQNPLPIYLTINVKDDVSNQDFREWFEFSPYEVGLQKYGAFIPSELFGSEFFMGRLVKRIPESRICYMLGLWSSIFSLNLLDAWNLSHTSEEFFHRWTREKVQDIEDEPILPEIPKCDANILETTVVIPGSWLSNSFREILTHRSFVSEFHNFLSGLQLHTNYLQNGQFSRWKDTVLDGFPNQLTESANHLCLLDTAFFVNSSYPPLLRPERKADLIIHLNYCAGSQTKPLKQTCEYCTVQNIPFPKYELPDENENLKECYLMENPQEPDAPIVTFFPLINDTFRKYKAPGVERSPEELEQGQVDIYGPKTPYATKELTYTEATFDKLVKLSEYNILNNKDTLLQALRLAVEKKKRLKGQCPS
# Summary of the method: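 Membrane lysate from hPLA2G4E-overexpressing cells (1 μg/μL) was preincubated with test compound in DMSO (30 min, rt), then labeled with FP-TAMRA (50 nM, 5 min, rt). Proteins were denatured in Laemmli buffer and resolved on 8% acrylamide SDS-PAGE. In-gel fluorescence was normalized to Coomassie staining.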
# hMAGL = target: T2, hMAGL (Homo sapiens, UniProt Q99685); experiment: natural substrate-based fluorescence assay MAGL; assay type: biochemical; conditions: 10 μM
# T2 sequence (Q99685 1-303): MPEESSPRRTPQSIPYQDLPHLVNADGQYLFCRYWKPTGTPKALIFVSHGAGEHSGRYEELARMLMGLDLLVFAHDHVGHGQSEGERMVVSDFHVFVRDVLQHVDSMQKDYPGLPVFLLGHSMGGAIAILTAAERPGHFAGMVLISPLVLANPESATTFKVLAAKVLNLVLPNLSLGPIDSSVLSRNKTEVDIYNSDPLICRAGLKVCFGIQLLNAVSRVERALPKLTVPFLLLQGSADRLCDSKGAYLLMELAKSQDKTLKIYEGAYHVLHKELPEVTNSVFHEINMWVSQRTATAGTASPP
smiles,measurement,setting,value
"O=C(CCCc1ccccc1)C(=O)NCCc1ccc(Oc2ccccc2)cc1 [Compound 51, 2-Oxo-N-(4-phenoxyphenethyl)-5-phenylpentanamide]",inhibition of PLA2G4E (in words),hPLA2G4E,not inhibited
same,inhibition of MAGL (in words),hMAGL,not inhibited

# Reference: paper PMC7498158 (Journal of Medicinal Chemistry, 2020)
